The text below walks through data of ChEMBL document CHEMBL4602726, “Discovery of the First Vitamin K Analogue as a Potential Treatment of Pharmacoresistant Seizures” (J Med Chem, 2020).

One data set deals with Cytochrome P450 2D6 (Homo sapiens, UniProt P10635). The experiment in a line: Inhibition of CYP2D6 in human liver microsomes using isoform-specific probe substrates incubated for 15 to 30 mins by LC-MS/MS analysis. In kind it is ADME. The method in brief: (§1)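 Pooled mixed-gender human liver microsomes 0.2 mg/mL in 100 mM potassium phosphate with 2 mM NADPH. Isoform-specific probe substrates near Km. Organic solvent ≤1% final. Incubated 37°C for 15–30 min, quenched with acetonitrile plus internal standard. Probe metabolites measured by LC-MS/MS; percent inhibition versus vehicle, IC50 by variable-slope sigmoid fit.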
(In general: Liver microsomes are a subcellular fraction often used to study metabolism.)

Data set [1] can be described thus: Drug reactivity with 2-mercaptoethanol measured over 24 hrs. Type of data set: physicochemical.
The nature of data set [2]: Toxicity in CF1 mouse assessed as induction of motor/sedative effects at 400 mg/kg, ip. In kind it is organism-based. The following applies: in vivo. Summed up:
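Rotarod at 6 rpm on the same animals immediately before 6 Hz stimulation, 1 h after ip dosing. A mouse falling three times within one minute was scored impaired.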

The nature of data set [3]: Toxicity in CF1 mouse assessed as induction of motor impairment during acute (1 hr) observation period by rotarod assay. The following applies: mouse, in vivo, 1 h. The method in brief: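 Male CF-1 mice, ip dosing in miglyol 840/DMSO (95%/5%), up to 800 mg/kg. Rotarod at 6 rpm done 1 h after dosing, on the same animals just before 6 Hz testing. Falling three times within one minute scored as impaired; animals also inspected visually.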

In a further data set the target is Cytochrome P450 2C19 (Homo sapiens, UniProt P33261). The experiment in a line: Inhibition of CYP2C19 in human liver microsomes using isoform-specific probe substrates incubated for 15 to 30 mins by LC-MS/MS analysis. Type of data set: ADME. The method in brief: as §1
A short description of data set [4]: Drug level in CD1 mouse plasma at 400 mg/kg, ip after 2 hrs by LC-MS/MS analysis. In kind it is ADME, organism-based. Summed up: (§2)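 Male mice fasted overnight and given ip dose in 95% Miglyol 840/5% DMSO. Plasma precipitated 3:1 with acetonitrile plus internal standard. Brain homogenized 3:1 in PBS, then acetonitrile extraction. LC-MS/MS in MRM mode, standard curve 1 ng/mL–10 μg/mL. Ratio = mean tissue (ng/g) over mean plasma (ng/mL) concentration.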

Data set [5] is described as follows: Toxicity in CF1 mouse assessed as induction of abdominal constriction measured during 1 hr observation period by writhing test. The following applies: in vivo. In general terms: Writhing tests count abdominal constrictions after an irritant is injected.
The nature of data set [6]: Drug level in CD1 mouse brain at 400 mg/kg, ip after 1 hr by LC-MS/MS analysis. The following applies: read-out: Drug uptake. In kind it is ADME, organism-based. The method in brief:
as §2

Data set [7] in a line: Ratio of drug level in brain to plasma in CD1 mouse at 400 mg/kg, ip after 4 hrs by LC-MS/MS analysis. In kind it is ADME, organism-based. Particulars: brain and plasma, read-out: BPR. The method in brief:
as §2

Chain of Cytochrome P450 2C19 (P33261 whole entry, canonical isoform): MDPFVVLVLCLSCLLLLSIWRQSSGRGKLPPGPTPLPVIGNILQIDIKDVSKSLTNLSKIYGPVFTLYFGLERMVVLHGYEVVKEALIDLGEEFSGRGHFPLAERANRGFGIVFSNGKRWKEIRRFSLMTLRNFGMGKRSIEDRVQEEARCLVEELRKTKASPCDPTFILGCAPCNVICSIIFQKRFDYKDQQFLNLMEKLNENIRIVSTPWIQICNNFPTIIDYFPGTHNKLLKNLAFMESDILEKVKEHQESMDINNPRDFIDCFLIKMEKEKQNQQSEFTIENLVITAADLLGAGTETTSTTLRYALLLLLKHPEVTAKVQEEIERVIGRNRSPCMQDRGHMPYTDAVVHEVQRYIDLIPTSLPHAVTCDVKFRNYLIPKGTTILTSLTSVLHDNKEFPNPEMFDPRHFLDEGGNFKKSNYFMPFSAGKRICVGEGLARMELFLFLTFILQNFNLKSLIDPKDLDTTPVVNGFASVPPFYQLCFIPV
Chain of Cytochrome P450 2D6 (P10635 whole entry, canonical isoform): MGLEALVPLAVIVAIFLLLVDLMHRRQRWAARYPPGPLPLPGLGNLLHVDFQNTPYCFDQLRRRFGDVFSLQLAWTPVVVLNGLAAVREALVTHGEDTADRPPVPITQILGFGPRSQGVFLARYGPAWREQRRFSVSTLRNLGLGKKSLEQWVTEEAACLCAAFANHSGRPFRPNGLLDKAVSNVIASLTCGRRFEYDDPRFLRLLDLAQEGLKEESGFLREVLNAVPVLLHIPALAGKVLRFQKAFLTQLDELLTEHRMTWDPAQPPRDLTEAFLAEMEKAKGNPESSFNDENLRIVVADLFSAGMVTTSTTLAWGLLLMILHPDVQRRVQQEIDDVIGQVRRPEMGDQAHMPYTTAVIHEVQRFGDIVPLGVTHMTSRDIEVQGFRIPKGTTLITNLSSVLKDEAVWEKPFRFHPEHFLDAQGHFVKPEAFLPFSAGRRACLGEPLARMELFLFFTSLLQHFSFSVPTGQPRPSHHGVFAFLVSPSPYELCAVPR

As for `CC(C)CCNC1=CC(=O)c2ccccc2C1=O`, the IC50 against Cytochrome P450 2D6 was greater than 100 µM; on Cytochrome P450 2C19, 16.4 µM. In addition, the Drug metabolism result in [1] is “Metabolite_Notdetected”. For the same molecule, the Activity entry in data set [2] is “Non-Toxic”; in data set [5], “Toxic”. The TD50 in data set [3] was greater than 800 mg/kg. The same molecule came in with a concentration at 2 h in data set [4] of 2750 ng/mL. Moreover, the concentration at 1 h in data set [6] was 3940 ng/g. Moreover, the Kp at 4 h in data set [7] came out at 1.

The term IC50 denotes the concentration at which inhibition is half-maximal. A high value points to weaker potency in that assay. A word on the TD50: it is the dose at which the toxic effect under study appears in half of the subjects.
